Legend:
[1] = melting temperature; fluorescence melt of hairpins on a sequencing array, two-state fit, raised by 9.35 °C to match UV melts; details: sodium 0.088 M
How it was run: (§1)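 With Cy3 and quencher oligos annealed, library hairpins on a sequenced MiSeq flow cell were imaged for Cy3 fluorescence in 50 mM Na-HEPES pH 8.0, 25 mM NaCl, in 2.5 °C steps up to 60 °C. Melting temperature and folding enthalpy were derived from bootstrapped two-state fits of signals normalised to pre-quench Cy3 and to control constructs. Four replicates were combined by inverse variance, with fitted temperatures raised by 9.35 °C to match UV melts.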

[2] = folding enthalpy; higher = less favourable; fluorescence melt of hairpins on a sequencing array, two-state fit; details: sodium 0.088 M
How it was run: as §1

Sequence | Tm [1] | folding enthalpy [2]
CCAGAGAAATCTGG (((((....))))) | 44.4 °C | -19.2 kcal/mol
CCATCGAAAGATGG (((((....))))) | 60.5 °C | -23.3 kcal/mol
CCCTTGAAAAAGGG (((((....))))) | 47.2 °C | -16.9 kcal/mol
CCTATGAAAATAGG (((((....))))) | 41.2 °C | -14.2 kcal/mol
CCTGAGAAATCAGG (((((....))))) | 44.8 °C | -19.4 kcal/mol
CCTGGGAAACCAGG (((((....))))) | 55 °C | -19.5 kcal/mol
CCTGTGAAAACAGG (((((....))))) | 51.6 °C | -17 kcal/mol
CGAAACGGAAACGTTCG (((.(((....)))))) | 45 °C | -25.9 kcal/mol
CGAACCGGAAACGGTCG (((.(((....)))))) | 51.4 °C | -23 kcal/mol
CGAACGGAAACGTACTCG ((((((....)))..))) | 15 °C | -5.58 kcal/mol
CGAACGGAAACGTGTTCG ((((((....)))..))) | 42.6 °C | -26.7 kcal/mol
CGAACTCGGAAACGATCG (((..(((....)))))) | 22.9 °C | -16.3 kcal/mol
CGAATCGGAAACGACTCG (((.(((....))).))) | 42.1 °C | -36.2 kcal/mol
CGAATGCGGAAACGCTCG (((..(((....)))))) | 37.2 °C | -15.3 kcal/mol
CGACACGGAAACGTTCG (((.(((....)))))) | 42 °C | -35 kcal/mol
CGACCGGAAACGGCATCG ((((((....)))..))) | 30 °C | -14.8 kcal/mol
CGACCGGAAACGGGGTCG ((((((....)))..))) | 48.6 °C | -28.8 kcal/mol
CGACCGGAAACGGTTCG ((((((....))).))) | 49.2 °C | -20.1 kcal/mol
CGAGACGGAAACGTATCG (((.(((....))).))) | 52.1 °C | -34.6 kcal/mol
CGAGACGGAAACGTGTCG (((.(((....))).))) | 52.1 °C | -37.6 kcal/mol
CGAGAGCGGAAACGCTCG (((..(((....)))))) | 58.4 °C | -18.5 kcal/mol
CGAGATCGGAAACGATCG (((..(((....)))))) | 51.6 °C | -20 kcal/mol
CGAGCCGGAAACGGTCG (((.(((....)))))) | 48.6 °C | -27.3 kcal/mol
CGAGCGGAAACGCATCG ((((((....))).))) | 48.5 °C | -20.9 kcal/mol

Sequence | Tm [1] | folding enthalpy [2]
CGAGCGGAAACGCATTCG ((((((....)))..))) | 33.1 °C | -14.8 kcal/mol
CGAGCGGAAACGCCGTCG ((((((....)))..))) | 55 °C | -15.5 kcal/mol
CGAGCGGAAACGCGCTCG ((((((....)))..))) | 68.5 °C | -26.4 kcal/mol
CGAGCGGAAACGCTCTCG ((((((....)))..))) | 40.5 °C | -8.45 kcal/mol
CGAGGTCGGAAACGATCG (((..(((....)))))) | 41.2 °C | -21 kcal/mol
CGAGTCGGAAACGATCG (((.(((....)))))) | 40.8 °C | -27.4 kcal/mol
CGATAACGGAAACGTTCG (((..(((....)))))) | 35.6 °C | -16.1 kcal/mol
CGATCGGAAACGAAATCG ((((((....)))..))) | 33.9 °C | -22.2 kcal/mol
CGATCGGAAACGAATCG ((((((....))).))) | 46 °C | -34.7 kcal/mol
CGATCGGAAACGAGATCG ((((((....)))..))) | 42.5 °C | -28.4 kcal/mol
CGATCGGAAACGATATCG ((((((....)))..))) | 35.5 °C | -18.4 kcal/mol
CGATCGGAAACGATTCG ((((((....))).))) | 43.7 °C | -24.9 kcal/mol
CGATCGGAAACGATTTCG ((((((....)))..))) | 30.2 °C | -20.4 kcal/mol
CGATGCGGAAACGCGTCG (((.(((....))).))) | 62.1 °C | -47.4 kcal/mol
CGATGGAAACATCG (((((....))))) | 52.6 °C | -23.9 kcal/mol
CGATTCCGGAAACGGTCG (((..(((....)))))) | 36.2 °C | -27.7 kcal/mol
CGATTCGGAAACGACTCG (((.(((....))).))) | 42.6 °C | -37.8 kcal/mol
CGATTGCGGAAACGCTCG (((..(((....)))))) | 33.5 °C | -15.9 kcal/mol
CGATTTCGGAAACGATCG (((..(((....)))))) | 29.6 °C | -9.46 kcal/mol
CGCACCCGGAAACGGGCG (((..(((....)))))) | 46.1 °C | -12 kcal/mol
CGCACCGGAAACGGGCG (((.(((....)))))) | 55.7 °C | -25.2 kcal/mol
CGCACGGAAACGTCAGCG ((((((....)))..))) | 42.7 °C | -26.4 kcal/mol
CGCACGGAAACGTCTGCG ((((((....)))..))) | 42.6 °C | -23.8 kcal/mol
CGCACGGAAACGTGAGCG ((((((....)))..))) | 50.5 °C | -14.8 kcal/mol

Reference: the array DNA melting data of Ke et al. (doi:10.1101/2024.01.08.574731)
